How the values were obtained:
Bone [1] = assay: Biodistribution in bone of rat 9L cells implanted Fischer rat at 15 to 30 uCi, iv after 120 mins by gamma-counter; assay type: ADME, organism-based, Bone element; conditions: in vivo, 2 h
Procedure, shortened: (§1)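 Male Fischer 344 rats (125-175 g) implanted intracranially by stereotactic injection of 5 × 10^4 9L gliosarcoma cells. Used 10-12 days after implantation. Tracer given into the tail vein at 15-30 µCi in 0.1-0.3 mL sterile saline. Groups of 4 were sacrificed at 15, 30, 60 and 120 min. Tissues were weighed and gamma-counted against dose standards, and counts decay-corrected to %ID/g (mean ± SD). One-way ANOVA.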

Brain [2] = assay: Biodistribution in brain of rat 9L cells implanted Fischer rat at 15 to 30 uCi, iv after 60 mins by gamma-counter; assay type: ADME, organism-based; conditions: in vivo, 1 h; procedure, shortened: as §1
Heart [3] = assay: Biodistribution in heart of rat 9L cells implanted Fischer rat at 15 to 30 uCi, iv after 15 mins by gamma-counter; assay type: ADME, organism-based; conditions: in vivo, 0.25 h; procedure, shortened: as §1
Spleen [4] = assay: Biodistribution in spleen of rat 9L cells implanted Fischer rat at 15 to 30 uCi, iv after 120 mins by gamma-counter; assay type: ADME, organism-based; conditions: in vivo, 2 h; procedure, shortened: as §1
[5] = Biodistribution in testis of rat 9L cells implanted Fischer rat at 15 to 30 uCi, iv after 15 mins by gamma-counter; assay type: ADME, organism-based; conditions: in vivo, 0.25 h; procedure, shortened: as §1
Heart [6] = assay: Biodistribution in heart of rat 9L cells implanted Fischer rat at 15 to 30 uCi, iv after 120 mins by gamma-counter; assay type: ADME, organism-based; conditions: in vivo, 2 h; procedure, shortened: as §1
Muscle tissue = assay: Biodistribution in muscle of rat 9L cells implanted Fischer rat at 15 to 30 uCi, iv after 120 mins by gamma-counter; assay type: ADME, organism-based; conditions: in vivo, 2 h; procedure, shortened: as §1
Kidney [7] = assay: Biodistribution in kidney of rat 9L cells implanted Fischer rat at 15 to 30 uCi, iv after 15 mins by gamma-counter; assay type: ADME, organism-based; conditions: in vivo, 0.25 h; procedure, shortened: as §1
Liver [8] = assay: Biodistribution in liver of rat 9L cells implanted Fischer rat at 15 to 30 uCi, iv after 30 mins by gamma-counter; assay type: ADME, organism-based; conditions: in vivo, 0.5 h; procedure, shortened: as §1
Lung [9] = assay: Biodistribution in lung of rat 9L cells implanted Fischer rat at 15 to 30 uCi, iv after 15 mins by gamma-counter; assay type: ADME, organism-based; conditions: in vivo, 0.25 h; procedure, shortened: as §1
[10] = Ratio of drug level from tumor to brain of rat 9L cells implanted Fischer rat at 15 to 30 uCi, iv after 60 mins by gamma-counter; assay type: ADME, organism-based; conditions: in vivo, 1 h
Procedure, shortened: (§2)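 Male Fischer 344 rats (125-175 g) received intracranial implants of 9L cells (5 × 10^4 cells) and were used 10-12 days later. Tracer was given by tail vein at 15-30 µCi in 0.1-0.3 mL sterile saline. Groups of 4 were killed at each time point. Tissues were weighed and gamma counted against dose standards with decay correction, giving %ID/g (mean). The ratio is tumor %ID/g over normal brain %ID/g.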

Spleen [11] = assay: Biodistribution in spleen of rat 9L cells implanted Fischer rat at 15 to 30 uCi, iv after 15 mins by gamma-counter; assay type: ADME, organism-based; conditions: in vivo, 0.25 h; procedure, shortened: as §1
[12] = Biodistribution in tumor of rat 9L cells implanted Fischer rat at 15 to 30 uCi, iv after 30 mins by gamma-counter; assay type: ADME, organism-based, Neoplasm; conditions: in vivo, 0.5 h; procedure, shortened: as §1
9L = assay: Drug uptake in rat 9L cells assessed as intracellular accumulation after 30 mins measured per 5 x 10^5 cells by gamma-counter; assay type: ADME, cell-based; conditions: 0.5 h
Procedure, shortened: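 9L cells were grown in DMEM with 10% FCS and penicillin/streptomycin, then trypsinized and washed twice in HBSS. About 5 × 10^5 cells received 5 µCi tracer in amino acid-free HBSS for 30 min at 37 °C, without or with 10 mM BCH (L-type inhibitor). Cells were centrifuged and rinsed twice with ice-cold HBSS, then gamma-counted with decay correction. Uptake expressed as % of standard per 5 × 10^5 cells. Triplicates, 1-way ANOVA.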

Brain [13] = assay: Biodistribution in brain of rat 9L cells implanted Fischer rat at 15 to 30 uCi, iv after 15 mins by gamma-counter; assay type: ADME, organism-based; conditions: in vivo, 0.25 h; procedure, shortened: as §1
[14] = Ratio of drug level from tumor to brain of rat 9L cells implanted Fischer rat at 15 to 30 uCi, iv after 30 mins by gamma-counter; assay type: ADME, organism-based; conditions: in vivo, 0.5 h; procedure, shortened: as §2
Liver [15] = assay: Biodistribution in liver of rat 9L cells implanted Fischer rat at 15 to 30 uCi, iv after 15 mins by gamma-counter; assay type: ADME, organism-based; conditions: in vivo, 0.25 h; procedure, shortened: as §1
Bone [16] = assay: Biodistribution in bone of rat 9L cells implanted Fischer rat at 15 to 30 uCi, iv after 60 mins by gamma-counter; assay type: ADME, organism-based, Bone element; conditions: in vivo, 1 h; procedure, shortened: as §1
Pancreas = assay: Biodistribution in pancreas of rat 9L cells implanted Fischer rat at 15 to 30 uCi, iv after 15 mins by gamma-counter; assay type: ADME, organism-based; conditions: in vivo, 0.25 h; procedure, shortened: as §1
Heart [17] = assay: Biodistribution in heart of rat 9L cells implanted Fischer rat at 15 to 30 uCi, iv after 30 mins by gamma-counter; assay type: ADME, organism-based; conditions: in vivo, 0.5 h; procedure, shortened: as §1
Lung [18] = assay: Biodistribution in lung of rat 9L cells implanted Fischer rat at 15 to 30 uCi, iv after 60 mins by gamma-counter; assay type: ADME, organism-based; conditions: in vivo, 1 h; procedure, shortened: as §1
[19] = Biodistribution in testis of rat 9L cells implanted Fischer rat at 15 to 30 uCi, iv after 60 mins by gamma-counter; assay type: ADME, organism-based; conditions: in vivo, 1 h; procedure, shortened: as §1
Kidney [20] = assay: Biodistribution in kidney of rat 9L cells implanted Fischer rat at 15 to 30 uCi, iv after 120 mins by gamma-counter; assay type: ADME, organism-based; conditions: in vivo, 2 h; procedure, shortened: as §1
Blood = assay: Biodistribution in blood of rat 9L cells implanted Fischer rat at 15 to 30 uCi, iv after 15 mins by gamma-counter; assay type: ADME, organism-based; conditions: in vivo, 0.25 h; procedure, shortened: as §1
Bone [21] = assay: Biodistribution in bone of rat 9L cells implanted Fischer rat at 15 to 30 uCi, iv after 30 mins by gamma-counter; assay type: ADME, organism-based, Bone element; conditions: in vivo, 0.5 h; procedure, shortened: as §1
Brain [22] = assay: Biodistribution in brain of rat 9L cells implanted Fischer rat at 15 to 30 uCi, iv after 30 mins by gamma-counter; assay type: ADME, organism-based; conditions: in vivo, 0.5 h; procedure, shortened: as §1

Drug uptake (Bone [1]): 0.2 % ID/g
Drug uptake (Brain [2]): 0.2 % ID/g
Drug uptake (Heart [3]): 0.43 % ID/g
Drug uptake (Spleen [4]): 0.4 % ID/g
Drug uptake [5]: 0.17 % ID/g
Drug uptake (Heart [6]): 0.3 % ID/g
Drug uptake (Muscle tissue): 0.39 % ID/g
Drug uptake (Kidney [7]): 0.76 % ID/g
Drug uptake (Liver [8]): 0.6 % ID/g
Drug uptake (Lung [9]): 0.4 % ID/g
Ratio [10]: 7.6
Drug uptake (Spleen [11]): 0.68 % ID/g
Drug uptake [12]: 2.1 % ID/g
Drug uptake (9L): 15.8 %ID
Drug uptake (Brain [13]): 0.2 % ID/g
Ratio [14]: 11.5
Drug uptake (Liver [15]): 0.73 % ID/g
Drug uptake (Bone [16]): 0.28 % ID/g
Drug uptake (Pancreas): 2.37 % ID/g
Drug uptake (Heart [17]): 0.47 % ID/g
Drug uptake (Lung [18]): 0.42 % ID/g
Drug uptake [19]: 0.27 % ID/g
Drug uptake (Kidney [20]): 0.56 % ID/g
Drug uptake (Blood): 0.36 % ID/g
Drug uptake (Bone [21]): 0.26 % ID/g
Drug uptake (Brain [22]): 0.18 % ID/g
Structure (SMILES): N[C@]1(C(=O)O)C[C@H]([18F])C1
